Results on 6 compounds are retold here after ChEMBL document CHEMBL1139318, “Tyrosinase inhibitory effects of 1,3-diphenylpropanes from Broussonetia kazinoki” (Bioorg Med Chem, 2009).

Test [1] addresses T1, Tyrosinase (Agaricus bisporus, UniProt O42713).
T1 sequence (O42713 whole entry): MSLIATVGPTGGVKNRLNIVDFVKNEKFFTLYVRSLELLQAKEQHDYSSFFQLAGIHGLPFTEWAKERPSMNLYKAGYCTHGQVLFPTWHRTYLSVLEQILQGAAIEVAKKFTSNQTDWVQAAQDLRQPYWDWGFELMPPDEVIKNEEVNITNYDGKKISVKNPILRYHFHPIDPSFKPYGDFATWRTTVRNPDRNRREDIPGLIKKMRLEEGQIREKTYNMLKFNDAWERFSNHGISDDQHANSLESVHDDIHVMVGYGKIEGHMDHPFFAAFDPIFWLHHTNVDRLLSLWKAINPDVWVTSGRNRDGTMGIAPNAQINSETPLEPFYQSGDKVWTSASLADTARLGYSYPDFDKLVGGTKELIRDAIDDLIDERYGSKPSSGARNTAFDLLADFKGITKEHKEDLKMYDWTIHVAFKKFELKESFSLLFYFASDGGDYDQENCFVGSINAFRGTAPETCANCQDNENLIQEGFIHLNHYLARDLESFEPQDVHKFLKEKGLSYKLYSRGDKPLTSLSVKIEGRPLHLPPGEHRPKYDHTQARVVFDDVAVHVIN
Kind of test: Inhibition of monophenolase activity of mushroom tyrosinase using as L-tyrosine substrate. Summed up:
(§1)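 Mushroom tyrosinase (144 units) was added to 0.25 M phosphate buffer (pH 6.8) with substrate: L-tyrosine for monophenolase or L-DOPA for diphenolase. Substrate was added as 200 µL of a 2.7 mM L-tyrosine or 5.4 mM L-DOPA stock. Samples were 10 mM EtOH stocks. Dopachrome formation was read at 475 nm at 30 °C. Runs were triplicate, and IC50 came from a logistic curve fit.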

Test [2] concerns the target T1, Tyrosinase. The test is described as follows: Inhibition of diphenolase activity of mushroom tyrosinase using as L-DOPA substrate. Put shortly:
as §1

In test [3] the target is T1, Tyrosinase. The test is described as follows: Inhibition of mushroom tyrosinase by kinetic based assay. Conditions: read-out: Ki(app). Put shortly:
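Time-dependent assay with L-tyrosine substrate in 0.25 M phosphate buffer (pH 6.8) at 30 °C. Activity was monitored continuously for 15 min, giving 20 points at 30 s intervals, at several inhibitor concentrations and fixed substrate. kobs came from the slow-binding equation or from ln(residual activity) versus preincubation time. k3, k4 and Kiapp came from kobs versus [I] by the Morrison–Walsh method, using nonlinear regression.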

For test [4], the target named is T1, Tyrosinase. The test is described as follows: Inhibition of monophenolase activity of mushroom tyrosinase using as L-tyrosine substrate by Lineweaver-Burke plot based kinetic assay.
Test [5] has as its target T1, Tyrosinase. Kind of test: Inhibition of diphenolase activity of mushroom tyrosinase using as L-DOPA substrate by Lineweaver-Burke plot based kinetic assay. Summed up: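 Diphenolase kinetics used 0.25 M phosphate buffer (pH 6.8) at 30 °C, reading dopachrome at 475 nm. L-DOPA concentration was varied at several fixed inhibitor concentrations. Reciprocal velocity was plotted against 1/[L-DOPA] (Lineweaver–Burk), and inhibition type and Ki were read from the line pattern.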

Molecules are shown by their SMILES. pIC50, pKi: −log10 of the molar value.

Take `CC(C)=CCc1c(CCCc2ccc(O)cc2O)cc(O)c(O)c1CC=C(C)C` [KAZINOL F]: the pIC50 (as a rule, the IC50 on a negative log10 scale, so that one unit is a factor of ten) was 6.02 at Tyrosinase [1] and 5.77 against Tyrosinase [2]. Further, the pKi (as a rule, −log10 of the Ki, conventionally taken in molar units) on Tyrosinase [3] is 6.74; at Tyrosinase [4] it was 6.39; at Tyrosinase [5], 6.11.
Consider `C=CC(C)(C)c1cc(CCCc2cc(O)c(O)c(CC=C(C)C)c2CC=C(C)C)c(O)cc1O` [KAZINOL C], for which the negative logarithm of the IC50 (pIC50) at Tyrosinase [1] is 4.81; against Tyrosinase [2], 4.64. The negative logarithm of the Ki (pKi) was 4.97 on Tyrosinase [4] and 4.95 at Tyrosinase [5].
In the case of `C=CC(C)(C)c1cc(CCCc2cc(O)c3c(c2CC=C(C)C)CC(C(C)(C)O)O3)c(O)cc1O` (stereo not drawn) [KAZINOL T], the values for the negative logarithm of the IC50 (pIC50) against Tyrosinase [1] and against Tyrosinase [2] were 3.99 and less than 3.70, respectively.
Consider `C=CC(C)(C)c1cc(CCCc2cc(O)c3c(c2CC=C(C)C)CCC(C)(C)O3)c(O)cc1O` [KAZINOL D], for which the negative logarithm of the IC50 (pIC50) against Tyrosinase [1] is 3.78; at Tyrosinase [2], less than 3.70.
With `C=CC(C)(C)c1cc(CCCc2cc(O)c(O)c(CC3OC3(C)C)c2CC=C(C)C)c(O)cc1O` (stereo not drawn) [KAZINOL S], the pIC50 against Tyrosinase [1] was 4.75; against Tyrosinase [2] it was 4.57. Also, the pKi on Tyrosinase [3] was 6.06; at Tyrosinase [4], 5.04; on Tyrosinase [5] it was 4.81.
The corresponding values for `CC(C)=CCc1cc(CCCc2ccc(O)cc2O)ccc1O` [BROUSSONIN C] are 6.37, 6.24, 7.31, 6.64 and 6.54.
